IEC-6 cytotox: kills IEC-6 intestinal cells in KLF5 counter-screen | actives 0.78% (n = 290,000) | IEC-6 cytotoxicity, luminescence viability | inhibition, % at 5 µM; in the data active means inhibition above about 22%;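 further: 0% = plate median of test compound wells and 100% = cytotoxic reference compound wells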
Ba/F3 V617F tox: reduce viability of Ba/F3 cells dependent on JAK2V617F; Ba/F3 EpoR-JAK2V617F viability, ATP luminescence; inhibition, % at 5.6 µM; actives 1.1% (n = 220,000); AID 1446;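 active means inhibition above the campaign mean plus 3 SD over all tested compounds, cut at about 24% in these data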;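 further: cytokine-independent growth of Ba/F3 cells driven by EpoR plus mutant JAK2; 0% = DMSO-treated cells and 100% = JAK inhibitor I control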
MT stabilize HCS: microtubule stabilization, imaging screen | HeLa tubulin immunostaining HCS, 24 h; share of cells brighter than vehicle mean+2SD | % tubulin-high responders, % at 10 µM | actives 0.83% (n = 200,000) | AID 2205;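 active means plate Z-score above 3 for both tubulin-high and condensed-nucleus cell shares, with cell loss under 80%, at 10 µM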;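 further: anti alpha tubulin signal scored within the nucleus-defined area of each cell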
BaF3 parental: counter-screen for JAK2V617F inhibitors: parental Ba/F3 viability inhibitors; actives 1.1% (n = 220,000); AID 1486; CellTiter-Glo ATP luminescence; inhibition, % at 5.6 µM;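 active means inhibition above a per-campaign cutoff, the mean inhibition of all tested compounds plus 3 SD, cut at about 27% in these data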;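 further: 0% = DMSO wells and 100% = JAK Inhibitor I control wells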
bCat nuc transl: beta-catenin nuclear translocation modulation | HeLa beta-catenin nuclear translocation, immunofluorescence imaging | nuclear translocation activity, % at 5 µM | actives 0.3% (n = 190,000);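 active means nuclear translocation activity above 50% at 5 µM, with a well cell count of 50 or more; inconclusive means wells under 50 cells across six images, flagged as toxic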;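 further: per-cell ratio of nuclear to cytoplasmic median beta-catenin stain intensity; plate controls were DMSO negative control for no effect and GSK-3 inhibitor IX positive control for full effect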
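Test system: human HeLa cells, native beta-catenin. Compound dosing: 5 µM primary single dose, 0.1% DMSO, 0.02–20 µM confirmation series. Incubation: compound exposure 24 h at 37°C. Detection: beta-catenin immunostaining with DAPI counterstain, 20x imaging, 6 fields/well. Read-out basis: Nuclear/cytoplasmic beta-catenin signal ratio, % activation.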
KLF5 inhibitor: kruppel-like factor 5 inhibition; AID 1700; inhibition, % at 5 µM; actives 0.23% (n = 290,000); DLD-1 KLF5 promoter-luciferase reporter, luminescence;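 active means inhibition above a per-plate limit of that plate's mean compound inhibition plus 3 SD, cut at about 60% in these data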;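 further: 0% = DMSO wells and 100% = LY294002 at 200 µM; higher means less KLF5 promoter-driven luciferase light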
The depositor's hits bear a star; ? = inconclusive; / = not tested or not shown. An excerpt weighted towards active compounds, which were near 2.1% of everything screened.

SMILES	IEC-6 cytotox	Ba/F3 V617F tox	MT stabilize HCS	BaF3 parental	bCat nuc transl	KLF5 inhibitor
Cc1ccc(-c2cc(N)nc(-c3ccccc3)c2)cc1	-1	/	/	/	/	-62
CCc1cccc(C)c1NC(=O)C1CCN(c2nn3c(=O)cc(C)nc3s2)CC1	1	/	/	/	/	-28
COc1ccc(N2C(=O)CC(n3c(CCCCO)nc4ccccc43)C2=O)cc1 (centres undefined)	0	2	2	2	1	-1
Cc1cccc(/C=N/NC(=O)c2cc3c(s2)-c2ccccc2CC3)c1	0	-2	34*	4	0	-8
O=C(CCn1nc(-c2ccccc2)c2ccccc2c1=O)NN1CCOCC1	-7	-2	2	0	-6	18
Cc1c(CCOC(=O)CC23CC4CC(CC(C4)C2)C3)sc[n+]1Cc1ccccc1	0	29*	2	41*	3	-37
COc1cccc(C(=O)COC(=O)c2ccc(NC(C)=O)cc2)c1	2	-5	6	-1	/	-12
O=[N+]([O-])c1ccc2c(OCc3nnc(-c4ccccc4Br)o3)ncnc2c1	1	1	/	-3	-1	-2
COc1ccc(N2CCCC2)c(NC(=O)c2ccc(Br)o2)c1	3	/	/	/	/	-2
O=C(NCc1ccco1)C1CC(c2cc(C(F)(F)F)cc(C(F)(F)F)c2)=NO1 (centres undefined)	/	/	/	/	92*	/
Nn1c(=O)[nH]c2ccccc2c1=O	0	-1	4	38*	1	-32
Cc1c(C(=O)NC(=S)Nc2ccc3c4c(cccc24)CC3)cccc1[N+](=O)[O-]	0	0	6	1	2	-4
Cc1cc(C)cc(N(C(=O)CNC(=O)c2ccco2)C(C(=O)NC2CCCCC2)c2cccnc2)c1 (centres undefined)	1	/	/	/	/	4
CCCC(C)NC(=O)CN1C(=O)NC2(CCc3ccccc32)C1=O (centres undefined)	-4	/	/	/	/	8
CCOC(=O)CNS(=O)(=O)c1ccc(S(=O)(=O)NC2CC2)cc1	3	/	/	/	/	-36
S=C(Nc1ccccc1Cl)NC1CCCCCC1	1	-1	2	6	0	-24
COc1ccc2[nH]c(C)c(CCN(Cc3cccs3)C(=S)Nc3ccc(F)cc3)c2c1	1	46*	3	50*	-1	-9
CC1(C)NC(=O)N(CCCCOc2ccc(Cl)cc2C=O)C1=O	10	71*	3	76*	-1	-1
COc1cc2c(cc1OC)CN(C(C)C(=O)N1CCc3ccccc31)CC2 (centres undefined)	1	0	47*	6	/	-21
COc1cc(/C=N/NC(=O)C(Cc2c[nH]c3ccccc23)NC(=O)OCC(C)C)cc([N+](=O)[O-])c1O (centres undefined)	2	4	3	6	-4	27
O=C(Nc1ccccc1C(=O)Nc1ccc(Br)cn1)c1cccc([N+](=O)[O-])c1	-5	/	/	/	/	-19
CCCCCc1ccc(OCCC[n+]2ccccc2)c(CCCCC)c1	21	100*	/	84*	4	-1
CCn1c2c(c(=N)c3ccccc31)CCC2	7	17	/	46*	-2	7
COC(=O)c1c(C)oc2ccc(N(C(=O)c3ccncc3)S(=O)(=O)c3ccc4ccccc4c3)cc12	-2	-4	27*	7	-1	-10
O=C(c1cc(-c2cccnc2)nc2ccccc12)N1CCCc2ccccc21	19	3	14*	9	-3	-17
SMILES	IEC-6 cytotox	Ba/F3 V617F tox	MT stabilize HCS	BaF3 parental	bCat nuc transl	KLF5 inhibitor
COc1ccccc1C(=O)N=Nc1c(O)[nH]c2ccc([N+](=O)[O-])cc12	-3	60*	4	4	-2	-28
C[N+](C)(C)CCCCCCCCCC[N+](C)(C)C	7	0	3	1	/	-7
NC1=NC(c2ccccc2)N=C(Nc2ccccc2)N1 (centres undefined)	6	20	/	68*	4	-19
N=c1c2c(n(Cc3ccccc3)c3c1CCC3)CCC2	4	62*	2	60*	-4	25
Clc1ccc(C[n+]2cc(-c3ccccc3)n3c2CCCCC3)c(Cl)c1	12	86*	4	79*	-3	4
COc1cc(/C=C/c2nc3ccccc3c(=O)[nH]2)ccc1OC(F)F	-1	/	/	/	/	-127
NC(=O)c1ccc(NC(=O)CN2CCN(Cc3ccccc3)CC2)cc1	10	/	/	/	/	1
Cc1nn2cc(-c3cccc(Cl)c3)cnc2c1Br	4	1	16*	2	1	-20
Oc1cccc(C2c3[nH]c4ccccc4c3CCN2Cc2ccoc2)c1 (centres undefined)	8	-1	1	-1	0	-8
COc1cc(/C=N/OCC(=O)Nc2ccc(OC(F)F)cc2)ccc1OCc1ccccc1	-3	3	17*	6	4	-23
OC1(c2cccc(C(F)(F)F)c2)CCN(c2ncnc3c2[nH]c2ccc(F)cc23)CC1	-1	20	13	35*	0	-13
C[n+]1cn(CC(O)COCc2ccccc2)c2ccccc21 (centres undefined)	0	1	3	16	/	-38
CCOc1ccc(CN=C(N)N=C(N)N)cc1Cl	-1	21	4	27*	3	5
C[n+]1ccn(CC(=O)c2ccc(Br)cc2)c1	-6	1	2	7	/	-13
CCCCNS(=O)(=O)c1ccc(S(=O)(=O)NCc2ccncc2)cc1	2	33*	2	39*	3	-34
CCOCCCNc1ncnc2c1[nH]c1ccccc12	10	3	2	22	/	-10
C/C(=N\S(=O)(=O)c1ccc(C)cc1)N1CCCCC1	0	1	3	80*	1	-20
COc1ccc(NC(=O)CNC(=O)Cn2cnc3sc(C)c(C)c3c2=O)cc1OC	-4	/	/	/	/	-47
COc1ccc(N(CC(=O)Nc2ccc(OC)cc2OC)S(=O)(=O)c2ccccc2)cc1	4	-6	8.3*	2	0	-10
OC(COC(c1ccccc1)c1ccccc1)CN1CCOCC1 (centres undefined)	-2	-1	4	81*	2	-4
Cc1ccc(C2Oc3ccccc3C3=C2C(c2cccs2)n2ncnc2N3)cc1 (centres undefined)	-8	0	32*	3	16	-13
CCc1nnc(NC(=O)CSc2nnc3c(C)cc4c(C)ccc(C)c4n23)s1	11	2	20*	5	63*	1
O=C(NC1CCN(C(=O)N2c3ccccc3Sc3ccccc32)CC1)c1ccco1	4	2	13*	7	-5	-6
CCOC(=O)C1CCCN(C(=O)Cn2ncc3c([nH]c4ccccc43)c2=O)C1 (centres undefined)	-2	/	/	/	/	-9
Cc1nn2c(NCc3ccccn3)cc(C(C)C)nc2c1-c1ccccc1	-9	-1	/	-2	2	7
CCc1cccc(NC(=O)C2CCCN(S(=O)(=O)c3cccs3)C2)c1 (centres undefined)	3	/	/	/	/	9
O=C(N/N=C/C=C/c1ccccc1)c1n[nH]c2c1CCC2	11	10	25*	7	176*	-7
